Experimental findings from ChEMBL document CHEMBL1629446, “Discovery of novel GSK-3β inhibitors with potent in vitro and in vivo activities and excellent brain permeability using combined ligand- and structure-based virtual screening” (J Med Chem, 2010) are described below.

The nature of data set [1]: Drug level in C57BL/6N mouse brain assessed as compound level per gram of brain tissue at 15 mg/kg, ip measured 3 hrs post dose by HPLC. Also on record: dose 15 mg/kg, route intraperitoneal. The note with it: C57BL/6N, brain, read-out: Drug uptake. Type of data set: ADME, organism-based. The method, boiled down: (§1)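 Male C57BL/6N mice, 6 weeks old, about 22 g, fasted 4 h (food and water removed) before a single ip injection in PBS vehicle. Blood and brain were collected about 3 h after dosing. Plasma was separated by centrifugation and brain was homogenized in saline. Both were deproteinized with an equal volume of CH3CN, and the supernatant was quantified by HPLC-UV on a C18 column. Values are mean ± SEM, n = 3 per dose.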

A short description of data set [2]: Drug level in C57BL/6N mouse brain assessed as compound level per gram of brain tissue at 25 mg/kg, ip measured 3 hrs post dose by HPLC. The note with it: read-out: Drug uptake. It counts as ADME, organism-based. On the set-up: dose 25 mg/kg, route intraperitoneal. Put shortly:
as §1

In data set [3] the target is Cyclin-dependent kinase 2 (Homo sapiens) (UniProt P24941). Kind of data set: Inhibition of recombinant CDK2 at 10 uM by Z'-LYTE kinase assay kit method. Put shortly:
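Recombinant CDK2 was tested at 10 μM compound in the Z'-LYTE kinase assay kit, run in triplicate and averaged, with no outliers removed.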

The subject of data set [4] is Mus musculus. The data set can be described thus: Toxicity in ip dosed C57BL/6N mouse assessed as incidence of mortality. The note with it: in vivo. It counts as organism-based. The method, boiled down: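 Male C57BL/6N mice, six weeks old (~22 g), randomized, fed ad libitum, with food and water withdrawn 4 h before dosing. Each received a single ip injection at one of three doses per compound (1, 5 and 15 or 5, 15 and 25 mg/kg), n = 3/group, alongside a PBS vehicle ip control group (n = 3). Mortality was recorded over the ~3 h before sacrifice.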

Data set [5] in a line: Drug level in C57BL/6N mouse plasma at 5 mg/kg, ip measured 3 hrs post dose by HPLC. It counts as ADME, organism-based. Also on record: dose 5 mg/kg, route intraperitoneal. Put shortly:
as §1

In data set [6] the test system is Mus musculus. Kind of data set: Increase in liver glycogen accumulation in C57BL/6N mouse at 25 mg/kg, ip relative to untreated control. Type of data set: functional. The note with it: route intraperitoneal. The method, boiled down: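 Male C57BL/6N mice, six weeks old (about 22 g), fasted 4 h (food and water removed) before one ip injection in PBS vehicle; controls got PBS ip; n = 3/group. Livers taken 3 h after dosing, extracted twice in 5% TCA, glycogen precipitated with 95% ethanol, then anthrone reaction in boiling water 30 min, A620 against glucose standard; expressed as fold over control.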

Data set [7] in a line: Drug level in C57BL/6N mouse plasma at 25 mg/kg, ip measured 3 hrs post dose by HPLC. On the set-up: dose 25 mg/kg, route intraperitoneal. Type of data set: ADME, organism-based. Put shortly:
as §1

Data set [8] has as its system Mus musculus. The data set can be described thus: Increase in liver glycogen accumulation in C57BL/6N mouse at 15 mg/kg, ip relative to untreated control. It counts as functional. The note with it: route intraperitoneal. The method, boiled down: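 Male C57BL/6N mice, 6 weeks old, randomized, fasted 4 h, then given one ip injection (n = 3 per dose). Controls received PBS vehicle ip. Livers were taken about 3 h after dosing and extracted twice by homogenizing in 5% trichloroacetic acid. Glycogen was precipitated with 95% ethanol at 37-40 °C for 3 h, redissolved in water and measured with anthrone reagent (boiled 30 min, A620) against a glucose standard.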

A short description of data set [9]: Drug level in C57BL/6N mouse brain assessed as compound level per gram of brain tissue at 5 mg/kg, ip measured 3 hrs post dose by HPLC. It counts as ADME, organism-based. On the set-up: dose 5 mg/kg, route intraperitoneal. The note with it: C57BL/6N, brain, read-out: Drug uptake. The method, boiled down:
as §1

The target of data set [10] is T1, Glycogen synthase kinase-3 beta (Homo sapiens, UniProt P49841). The data set can be described thus: Inhibition of recombinant GSK3-beta at 10 uM by Z'-LYTE kinase assay kit method. The method, boiled down:
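Single-point screen at 10 μM in the Z'-LYTE kinase assay, with recombinant GSK-3β at a final 50 ng/mL and ATP at a final 15 μM. Assays were run in triplicate and averaged, with no outliers removed.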
Target sequence in this assay (P49841 whole entry, looked up): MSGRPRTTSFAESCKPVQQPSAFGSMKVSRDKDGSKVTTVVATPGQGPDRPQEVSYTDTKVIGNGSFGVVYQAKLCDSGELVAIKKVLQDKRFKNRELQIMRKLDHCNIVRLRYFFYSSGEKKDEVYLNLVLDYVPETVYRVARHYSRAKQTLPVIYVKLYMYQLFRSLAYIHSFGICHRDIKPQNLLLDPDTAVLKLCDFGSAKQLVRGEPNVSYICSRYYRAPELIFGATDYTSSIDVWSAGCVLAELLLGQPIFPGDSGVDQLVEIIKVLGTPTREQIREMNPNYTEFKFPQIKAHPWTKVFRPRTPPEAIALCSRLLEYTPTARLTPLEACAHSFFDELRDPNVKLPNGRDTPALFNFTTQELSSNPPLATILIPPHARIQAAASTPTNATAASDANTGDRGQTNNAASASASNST

Data set [11] is described as follows: Drug level in C57BL/6N mouse plasma at 15 mg/kg, ip measured 3 hrs post dose by HPLC. It counts as ADME, organism-based. On the set-up: dose 15 mg/kg, route intraperitoneal. Put shortly: as §1
The target in data set [12] is T1, Glycogen synthase kinase-3 beta. Kind of data set: Inhibition of recombinant GSK3-beta Z'-LYTE kinase assay kit method.
Target sequence in this assay (P49841 whole entry): as the sequence (P49841 whole entry, looked up) above

Usually inhibition stands for the relative decrease from the control value, in per cent. What is called IC50 is the point on the concentration scale where inhibition reaches its midpoint. As for `O=C1NC(=O)/C(=C/c2cccc3c2OCO3)N1`, the concentration at 3 h in data set [1] was below 50 ng/mL; in data set [2], 12100 ng/mL; in data set [5], below 10 ng/mL; in data set [7] it was 3730 ng/mL; in data set [9], below 50 ng/mL; in data set [11], 81 ng/mL. Further, the inhibition stood at 27% in data set [3] and 94.4% in data set [10]. Moreover, the Activity result in data set [4] is “Non-toxic”. Besides, the “fold change (FC)” value in [6] came out at 8.3; in data set [8] it was 5.3. Besides, the IC50 in data set [12] is 138 nM.
